Laboratory results reported in ChEMBL document CHEMBL4609978, “Synthesis and evaluation of 2'-dihalo ribonucleotide prodrugs with activity against hepatitis C virus” (Bioorg Med Chem, 2020).

Test system: not listed separately
Assay: Prodrug conversion in Beagle dog liver assessed as nucleotide triphosphate level at 5 mg/kg, po qd for 4 days co-dosed with 5 mg/kg sofosbuvir and measured at 24 hrs post-last dose by LC-MS/MS analysis
Type: ADME, organism-based, Canis lupus familiaris
Conditions: in vivo
Outline: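 Beagle dogs (3 per time point) dosed orally once daily for 4 days with prodrug (1 or 5 mg/kg) in EtOH:PEG-400:Phosal 53 MCT (10:30:60, w/w) together with sofosbuvir 5 mg/kg; liver biopsy 24 h after final dose, flash frozen, triphosphate by LC-MS/MS.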

Point of comparison: `CCOC(=O)C(C)(C)N[P@@](=O)(OC[C@H]1O[C@@H](n2ccc(=O)[nH]c2=O)[C@](Cl)(Br)[C@@H]1O)Oc1ccccc1`, Drug metabolism 6.05 µM. Against it:
- CCOC(=O)C(C)(C)N[P@](=O)(OC[C@H]1O[C@@H](n2ccc(=O)[nH]c2=O)[C@](Cl)(Br)[C@@H]1O)Oc1ccccc1 — 1.8-fold higher, 11.1 µM

Test system: not listed separately
Assay: Stability in human plasma assessed as parent compound remaining after 4 hrs
Type: ADME, cell-free
Conditions: read-out: Stability
Outline: (§1)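 Prodrug incubated 4 h at 37 °C in dog or human plasma; result given as percent parent remaining.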

Point of comparison: `CCOC(=O)C(C)(C)N[P@](=O)(OC[C@H]1O[C@@H](n2ccc(=O)[nH]c2=O)[C@](Cl)(Br)[C@@H]1O)Oc1ccccc1`, remaining at 4 h 100%. Against it:
- CCOC(=O)C(C)(C)N[P@@](=O)(OC[C@H]1O[C@@H](n2ccc(=O)[nH]c2=O)[C@](Cl)(Br)[C@@H]1O)Oc1ccccc1 — lower, 92%

Test system: not listed separately
Assay: Unbound drug level in human plasma
Type: ADME, cell-free
Conditions: not given

Point of comparison: `CCOC(=O)C(C)(C)N[P@](=O)(OC[C@H]1O[C@@H](n2ccc(=O)[nH]c2=O)[C@](Cl)(Br)[C@@H]1O)Oc1ccccc1`, fraction unbound 0.24. Against it:
- CCOC(=O)C(C)(C)N[P@@](=O)(OC[C@H]1O[C@@H](n2ccc(=O)[nH]c2=O)[C@](Cl)(Br)[C@@H]1O)Oc1ccccc1 — higher, 0.31

Test system: Hepatitis C virus
Assay: Antiviral activity against HCV genotype 1b Con1 infected in human HuH7 replicon cells assessed as inhibition of viral replication after 3 days by luciferase reporter gene assay
Type: functional, organism-based, Hepacivirus hominis
Conditions: subtype 1b Con1, Huh-7, 72 h
Outline: (§2)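 Stable subgenomic replicon cell lines (genotype 1a-H77 or 1b-Con1) carrying a luciferase reporter; compounds added in DMEM with 5% FBS, cells incubated 3 days with or without compound, then lysed and luciferase activity read; EC50 from nonlinear regression fit to 4-parameter logistic equation.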

Point of comparison: `CCOC(=O)C(C)(C)N[P@](=O)(OC[C@H]1O[C@@H](n2ccc(=O)[nH]c2=O)[C@](Cl)(Br)[C@@H]1O)Oc1ccccc1`, EC50 952 nM. Against it:
- CCOC(=O)C(C)(C)N[P@@](=O)(OC[C@H]1O[C@@H](n2ccc(=O)[nH]c2=O)[C@](Cl)(Br)[C@@H]1O)Oc1ccccc1 — 2.7-fold higher, 2560 nM

Test system: not listed separately
Assay: Prodrug conversion in Beagle dog liver assessed as nucleotide triphosphate level at 5 mg/kg, po co-dosed with 5 mg/kg sofosbuvir measured after 24 hrs by LC-MS/MS analysis
Type: ADME, organism-based, Canis lupus familiaris
Conditions: in vivo
Outline: (§3)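 Beagle dogs (3 per time point) given single oral prodrug 5 mg/kg in EtOH:PEG-400:Phosal 53 MCT (10:30:60, w/w), cassette-dosed with sofosbuvir 5 mg/kg as internal standard; liver biopsies at 4 or 24 h, flash frozen, triphosphate measured by LC-MS/MS.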

Point of comparison: `CCOC(=O)C(C)(C)N[P@@](=O)(OC[C@H]1O[C@@H](n2ccc(=O)[nH]c2=O)[C@](Cl)(Br)[C@@H]1O)Oc1ccccc1`, Drug metabolism 4.03 µM. Against it:
- CCOC(=O)C(C)(C)N[P@](=O)(OC[C@H]1O[C@@H](n2ccc(=O)[nH]c2=O)[C@](Cl)(Br)[C@@H]1O)Oc1ccccc1 — within 1.5-fold, 5.44 µM

Test system: not listed separately
Assay: Stability in dog plasma assessed as parent compound remaining after 4 hrs
Type: ADME, cell-free, Canis lupus familiaris
Conditions: read-out: Stability
Outline: as §1

Point of comparison: `CCOC(=O)C(C)(C)N[P@](=O)(OC[C@H]1O[C@@H](n2ccc(=O)[nH]c2=O)[C@](Cl)(Br)[C@@H]1O)Oc1ccccc1`, remaining at 4 h 86%. Against it:
- CCOC(=O)C(C)(C)N[P@@](=O)(OC[C@H]1O[C@@H](n2ccc(=O)[nH]c2=O)[C@](Cl)(Br)[C@@H]1O)Oc1ccccc1 — higher, 100%

Test system: not listed separately
Assay: Intrinsic clearance in human hepatocytes
Type: ADME, cell-based, Hepatocyte
Conditions: read-out: CLH (converted)

Point of comparison: `CCOC(=O)C(C)(C)N[P@](=O)(OC[C@H]1O[C@@H](n2ccc(=O)[nH]c2=O)[C@](Cl)(Br)[C@@H]1O)Oc1ccccc1`, CLint scaled 268 mL/min/kg. Against it:
- CCOC(=O)C(C)(C)N[P@@](=O)(OC[C@H]1O[C@@H](n2ccc(=O)[nH]c2=O)[C@](Cl)(Br)[C@@H]1O)Oc1ccccc1 — 1.7-fold lower, 155 mL/min/kg

Test system: not listed separately
Assay: Prodrug conversion in Beagle dog liver assessed as nucleotide triphosphate level at 5 mg/kg, po administered as single dose measured after 4 hrs by LC-MS/MS analysis
Type: ADME, organism-based, Canis lupus familiaris
Conditions: in vivo

Point of comparison: `CCOC(=O)C(C)(C)N[P@](=O)(OC[C@H]1O[C@@H](n2ccc(=O)[nH]c2=O)[C@](Cl)(Br)[C@@H]1O)Oc1ccccc1`, Drug metabolism 8.83 µM. Against it:
- CCOC(=O)C(C)(C)N[P@@](=O)(OC[C@H]1O[C@@H](n2ccc(=O)[nH]c2=O)[C@](Cl)(Br)[C@@H]1O)Oc1ccccc1 — within 1.5-fold, 7.21 µM

Test system: not listed separately
Assay: Unbound drug level in dog plasma
Type: ADME, cell-free, Canis lupus familiaris
Conditions: not given

Point of comparison: `CCOC(=O)C(C)(C)N[P@](=O)(OC[C@H]1O[C@@H](n2ccc(=O)[nH]c2=O)[C@](Cl)(Br)[C@@H]1O)Oc1ccccc1`, fraction unbound 0.133. Against it:
- CCOC(=O)C(C)(C)N[P@@](=O)(OC[C@H]1O[C@@H](n2ccc(=O)[nH]c2=O)[C@](Cl)(Br)[C@@H]1O)Oc1ccccc1 — higher, 0.187

Test system: Hepatitis C virus
Assay: Antiviral activity against HCV genotype 1b Con1 over expressing CES1 infected in human HuH7 replicon cells assessed as inhibition of viral replication after 3 days by luciferase reporter gene assay
Type: functional, organism-based, Hepacivirus hominis
Conditions: subtype 1b Con1, Huh-7, 72 h

Work on `CCOC(=O)C(C)(C)N[P@](=O)(OC[C@H]1O[C@@H](n2ccc(=O)[nH]c2=O)[C@](Cl)(Br)[C@@H]1O)Oc1ccccc1` yielded an EC50 of 154 nM.

Test system: not listed separately
Assay: Prodrug conversion in Beagle dog liver assessed as nucleotide triphosphate level at 5 mg/kg, po co-dosed with 5 mg/kg sofosbuvir measured after 4 hrs by LC-MS/MS analysis
Type: ADME, organism-based, Canis lupus familiaris
Conditions: in vivo
Outline: as §3

Point of comparison: `CCOC(=O)C(C)(C)N[P@](=O)(OC[C@H]1O[C@@H](n2ccc(=O)[nH]c2=O)[C@](Cl)(Br)[C@@H]1O)Oc1ccccc1`, Drug metabolism 15.03 µM. Against it:
- CCOC(=O)C(C)(C)N[P@@](=O)(OC[C@H]1O[C@@H](n2ccc(=O)[nH]c2=O)[C@](Cl)(Br)[C@@H]1O)Oc1ccccc1 — 2.8-fold lower, 5.35 µM

Test system: not listed separately
Assay: Prodrug conversion in human primary hepatocytes assessed as increase in nucleotide triphosphate level at 100 uM incubated for 4 hrs followed by compound wash-out for 20 hrs and measured following 4 hrs incubation period by LC-MS/MS analysis relative to sofosbuvir
Type: ADME, cell-based, Hepatocyte
Conditions: not given

With `CCOC(=O)C(C)(C)N[P@](=O)(OC[C@H]1O[C@@H](n2ccc(=O)[nH]c2=O)[C@](Cl)(Br)[C@@H]1O)Oc1ccccc1` the fold change (FC) was 30 to 40.

Test system: not listed separately
Assay: Prodrug conversion in Beagle dog liver assessed as nucleotide triphosphate level at 5 mg/kg, po administered as single dose measured after 24 hrs by LC-MS/MS analysis
Type: ADME, organism-based, Canis lupus familiaris
Conditions: in vivo

Point of comparison: `CCOC(=O)C(C)(C)N[P@@](=O)(OC[C@H]1O[C@@H](n2ccc(=O)[nH]c2=O)[C@](Cl)(Br)[C@@H]1O)Oc1ccccc1`, Drug metabolism 2.64 µM. Against it:
- CCOC(=O)C(C)(C)N[P@](=O)(OC[C@H]1O[C@@H](n2ccc(=O)[nH]c2=O)[C@](Cl)(Br)[C@@H]1O)Oc1ccccc1 — within 1.5-fold, 2.1 µM

Test system: not listed separately
Assay: Prodrug conversion in human primary hepatocytes assessed as nucleotide triphosphate level at 100 uM incubated for 4 hrs followed by compound wash-out for 20 hrs and measured following 4 hrs incubation period by LC-MS/MS analysis
Type: ADME, cell-based, Hepatocyte
Conditions: not given
Outline: (§4)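 Cryopreserved primary human hepatocytes plated ~55,000 viable cells/well on collagen, medium changed after 4–6 h to Williams E maintenance medium with Geltrex 0.35 mg/mL, overnight at 37 °C; prodrug 100 µM for 4 h, then washed; second plate held a further 20 h drug-free; cells washed with ice-cold HBSS, triphosphate measured by LC-MS/MS at 4 or 24 h.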

`CCOC(=O)C(C)(C)N[P@](=O)(OC[C@H]1O[C@@H](n2ccc(=O)[nH]c2=O)[C@](Cl)(Br)[C@@H]1O)Oc1ccccc1` gave a Drug metabolism of 2818 µM.

Test system: Hepatitis C virus
Assay: Antiviral activity against HCV genotype 1a H77 infected in human HuH7 replicon cells assessed as inhibition of viral replication after 3 days by luciferase reporter gene assay
Type: functional, organism-based, Hepacivirus hominis
Conditions: subtype 1a H77, Huh-7, 72 h
Outline: as §2

Point of comparison: `CCOC(=O)C(C)(C)N[P@](=O)(OC[C@H]1O[C@@H](n2ccc(=O)[nH]c2=O)[C@](Cl)(Br)[C@@H]1O)Oc1ccccc1`, EC50 644 nM. Against it:
- CCOC(=O)C(C)(C)N[P@@](=O)(OC[C@H]1O[C@@H](n2ccc(=O)[nH]c2=O)[C@](Cl)(Br)[C@@H]1O)Oc1ccccc1 — 4.2-fold higher, 2720 nM

Test system: not listed separately
Assay: Distribution coefficient, logD of compound by HT-LCMS analysis
Type: physicochemical
Conditions: octanol/water

Point of comparison: `CCOC(=O)C(C)(C)N[P@@](=O)(OC[C@H]1O[C@@H](n2ccc(=O)[nH]c2=O)[C@](Cl)(Br)[C@@H]1O)Oc1ccccc1`, logD 3.07. Against it:
- CCOC(=O)C(C)(C)N[P@](=O)(OC[C@H]1O[C@@H](n2ccc(=O)[nH]c2=O)[C@](Cl)(Br)[C@@H]1O)Oc1ccccc1 — within 0.2 log units, 3.11

Test system: not listed separately
Assay: Prodrug conversion in human primary hepatocytes assessed as nucleotide triphosphate level at 100 uM incubated for 4 hrs and followed by compound washout for 20 hrs and measured following 24 hrs incubation period by LC-MS/MS analysis
Type: ADME, cell-based, Hepatocyte
Conditions: not given
Outline: as §4

Work on `CCOC(=O)C(C)(C)N[P@](=O)(OC[C@H]1O[C@@H](n2ccc(=O)[nH]c2=O)[C@](Cl)(Br)[C@@H]1O)Oc1ccccc1` yielded a Drug metabolism of 203 µM.

Test system: not listed separately
Assay: Intrinsic clearance in dog hepatocytes
Type: ADME, cell-based, Canis lupus familiaris, Hepatocyte
Conditions: read-out: CLH (converted)

Point of comparison: `CCOC(=O)C(C)(C)N[P@@](=O)(OC[C@H]1O[C@@H](n2ccc(=O)[nH]c2=O)[C@](Cl)(Br)[C@@H]1O)Oc1ccccc1`, CLint scaled 98.3 mL/min/kg. Against it:
- CCOC(=O)C(C)(C)N[P@](=O)(OC[C@H]1O[C@@H](n2ccc(=O)[nH]c2=O)[C@](Cl)(Br)[C@@H]1O)Oc1ccccc1 — 2-fold higher, 200 mL/min/kg

Test system: not listed separately
Assay: Aqueous solubility of compound in pH 7.4 phosphate buffer
Type: physicochemical
Conditions: not given

`CCOC(=O)C(C)(C)N[P@@](=O)(OC[C@H]1O[C@@H](n2ccc(=O)[nH]c2=O)[C@](Cl)(Br)[C@@H]1O)Oc1ccccc1` and `CCOC(=O)C(C)(C)N[P@](=O)(OC[C@H]1O[C@@H](n2ccc(=O)[nH]c2=O)[C@](Cl)(Br)[C@@H]1O)Oc1ccccc1` cannot be ordered by solubility: > 200 µM for the first, > 200 µM for the second.

Test system: not listed separately
Assay: Prodrug conversion in Beagle dog liver assessed as nucleotide triphosphate level at 5 mg/kg, po qd for 4 days and measured at 24 hrs post-last dose by LC-MS/MS analysis
Type: ADME, organism-based, Canis lupus familiaris
Conditions: in vivo

Point of comparison: `CCOC(=O)C(C)(C)N[P@@](=O)(OC[C@H]1O[C@@H](n2ccc(=O)[nH]c2=O)[C@](Cl)(Br)[C@@H]1O)Oc1ccccc1`, Drug metabolism 1.43 µM. Against it:
- CCOC(=O)C(C)(C)N[P@](=O)(OC[C@H]1O[C@@H](n2ccc(=O)[nH]c2=O)[C@](Cl)(Br)[C@@H]1O)Oc1ccccc1 — 2-fold higher, 2.89 µM
